# Results taken from article PMC9063861 (RSC Advances, 2019).
# Key:
# [1] = biological target: T1, Horseradish peroxidase (HRP) (Armoracia rusticana, UniProt P00433); assay: Kinetics of the oxidation of flavones catalyzed by HRP; assay type: biochemical
# T1 sequence (P00433 31-338 limits assumed): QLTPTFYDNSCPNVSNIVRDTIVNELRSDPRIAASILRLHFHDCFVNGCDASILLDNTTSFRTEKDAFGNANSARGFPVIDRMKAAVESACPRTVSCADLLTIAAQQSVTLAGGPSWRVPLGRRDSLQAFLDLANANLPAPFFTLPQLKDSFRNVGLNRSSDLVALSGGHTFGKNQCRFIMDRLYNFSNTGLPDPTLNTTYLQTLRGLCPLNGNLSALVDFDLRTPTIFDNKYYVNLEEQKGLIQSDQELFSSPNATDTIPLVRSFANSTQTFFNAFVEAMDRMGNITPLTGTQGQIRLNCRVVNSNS
# Method in brief: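 Horseradish peroxidase, >250 U mg−1. Oxidation products were quantified by LC-MS/MS using ESI in negative mode with multiple reaction monitoring. The mobile phase was acetonitrile–0.1% formic acid (aq) at 450 μL min−1. Nitrogen served as curtain and collision gas, at 13 and 6 psi respectively.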
# [2] = biological target: Laccase from Trametes versicolor; assay: Kinetics of the oxidation of flavones catalyzed by laccase; assay type: biochemical
# Method in brief: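 Laccase from Trametes versicolor, 120 U g−1. Oxidation products were quantified by LC-MS/MS using ESI in negative mode with multiple reaction monitoring. The mobile phase was acetonitrile–0.1% formic acid (aq) at 450 μL min−1. Nitrogen served as curtain and collision gas, at 13 and 6 psi respectively.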
SMILES,kinetic model of oxidation by HRP [1],kinetic model of oxidation by laccase [2],K m ([1]; formation of the named product),n (Hill kinetic model) ([1]; formation of the named product),K m ([2]; formation of the named product),Ki ([2]; read-out: Ki (inhibitory effect on laccase))
"O=C1C[C@@H](c2ccc(O)cc2)Oc2cc(O)cc(O)c21 [compound 8, naringenin]",substrate inhibition kinetics,,,,,
"O=c1cc(-c2ccc(O)cc2)oc2cc(O)cc(O)c12 [compound 1, apigenin]",Hill kinetic model,,0.1635 mM,2.944,,
"O=c1c(O)c(-c2ccc(O)cc2)oc2cc(O)cc(O)c12 [compound 5, kaempferol]",,substrate inhibition kinetic model,,,8.288 ± 0.401 mM,1660 µM

# Results, then the molecule that gave them:
kinetic model of oxidation by HRP [1],kinetic model of oxidation by laccase [2],K m ([1]; formation of the named product),n (Hill kinetic model) ([1]; formation of the named product),K m ([2]; formation of the named product),Ki ([2]; read-out: Ki (inhibitory effect on laccase)),SMILES
substrate inhibition kinetics,Hill-kinetic model,,,,,"O=C(/C=C/c1ccc(O)cc1)c1ccc(O)cc1O [compound 12, isoliquiritigenin]"
Hill kinetic model,Hill-kinetic model,,,,,"O=c1c(-c2ccc(O)cc2)coc2cc(O)ccc12 [compound 10, daidzein]"
